Consider 16 molecules from ChEMBL document CHEMBL2010735, “Bioactive hydroanthraquinones and anthraquinone dimers from a soft coral-derived Alternaria sp. fungus” (J Nat Prod, 2012).

In one assay the test system is Escherichia coli. The experiment in a line: Antibacterial activity against Escherichia coli after 18 hrs by MTT assay. As to conditions: in the assay text read “by broth dilution assay” for “by MTT assay”. The class given is functional. In outline: (§1)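 Conventional broth dilution assay against a panel of nine bacterial strains including E. coli and S. albus; V. parahemolyticus also used as pathogenic test organism.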

The test system of another assay is Staphylococcus. Briefly: Antibacterial activity against Staphylococcus albus after 18 hrs by MTT assay. Format: functional. The following applies: in the assay text read “by broth dilution assay” for “by MTT assay”. In outline:
as §1

The test system of a further assay is Vibrio parahaemolyticus. Briefly: Antibacterial activity against Vibrio parahaemolyticus after 18 hrs by MTT assay. As to conditions: in the assay text read “by broth dilution assay” for “by MTT assay”. Format: functional. In outline: as §1
In the next assay the test system is PC-3. The experiment in a line: Cytotoxicity against human PC3 cells after 6 days by MTT assay. The class given is functional, cell-based. The following applies: PC-3, 144 h.
Another assay has as its system HepG2. Briefly: Cytotoxicity against human HepG2 cells after 6 days by MTT assay. The class given is functional, cell-based. The following applies: HepG2, 144 h.
Assay [1] in a line: Cytotoxicity against human MCF7/ADR cells after 6 days by MTT assay. The class given is functional, cell-based. The following applies: NCI/ADR-RES, 144 h.
The next assay concerns HCT-116. Briefly: Cytotoxicity against human HCT116 cells after 6 days by MTT assay. Format: functional, cell-based. As to conditions: HCT-116, 144 h.
Assay [2] in a line: Cytotoxicity against human Hep3B cells after 6 days by MTT assay. Format: functional, cell-based, Hep 3B2. As to conditions: 144 h.
The test system of assay [3] is Porcine reproductive and respiratory syndrome virus. Briefly: Antiviral activity against Porcine reproductive and respiratory syndrome virus infected in CRL11171 cells assessed as inhibition of viral replication by RT-PCR analysis. Format: functional, cell-based.

Converted amounts (≈) assume the structure as drawn.

For `O=C(O)c1cn(C2CC2)c2cc(N3CCNCC3)c(F)cc2c1=O` [CIPROFLOXACIN], the MIC against Escherichia coli was 0.62 µM (≈ 0.205 µg/mL); against Staphylococcus it was 0.31 µM (≈ 0.103 µg/mL); in the assay with Vibrio parahaemolyticus it was 0.16 µM (≈ 0.053 µg/mL).
As to `COc1cc(O)c2c(c1)C(=O)c1cc(C)c(O)cc1C2=O` [MACROSPORIN], the minimum inhibitory concentration (MIC) in the assay with Escherichia coli was determined as 2.3 µM (≈ 0.654 µg/mL); in the assay with Staphylococcus it was 15 µM (≈ 4.26 µg/mL); in the assay on Vibrio parahaemolyticus, 5 µM (≈ 1.42 µg/mL).
For the molecule `COc1cc(O)c2c(c1)[C@H](O)[C@@H]1C[C@](C)(O)[C@H](O)C[C@H]1C2=O` (relative stereo), the IC50 (in the assay with PC-3; with HepG2; in assay [1]; in the assay with HCT-116; in assay [2]) was greater than 100 µM throughout.
Take `COc1cc(O)c2c(c1)C(=O)c1cc(C)c(O)c(-c3c(OC)cc4c(c3O)C(=O)c3cc(O)c(C)cc3C4=O)c1C2=O` [ALTERPORRIOL Q]: the IC50 in assay [3] was determined as 22 µM.
Take `COc1cc(O)c2c(c1)C(=O)C1=C(C[C@@H](O)[C@@](C)(O)C1)C2=O` [ALTERSOLANOL B]: the concentration for half-maximal inhibition (IC50) (in the assay with PC-3; in the assay on HepG2; in [1]; in the assay on HCT-116; in assay [2]) was greater than 100 µM in each case.
Regarding `COc1cc(O)c2c(c1)[C@@H](O)[C@H]1C[C@](C)(O)[C@H](O)C[C@@H]1C2=O` (relative stereo) [TETRAHYDROALTERSOLANOL C], the IC50 was greater than 100 µM with PC-3; 65 µM in assay [3]; greater than 100 µM in the assay on HepG2; greater than 100 µM in assay [1]; greater than 100 µM in the assay with HCT-116; greater than 100 µM in assay [2].
`COc1cc(O)c2c(c1)C(=O)C1=C(C[C@@H](O)[C@@](C)(O)[C@@H]1O)C2=O` [ALTERSOLANOL C]: the half-maximal inhibitory concentration (IC50) came to 7.6 µM in the assay with PC-3; 8.9 µM with HepG2; 3.2 µM in assay [1]; 2.2 µM with HCT-116; 8.2 µM in assay [2]. Besides, the MIC turned out to be 0.62 µM (≈ 0.199 µg/mL) in the assay on Escherichia coli, 12 µM (≈ 3.84 µg/mL) against Staphylococcus and 1.25 µM (≈ 0.4 µg/mL) against Vibrio parahaemolyticus.
As for `COc1cccc2c1C(=O)c1c(O)c3c(c(O)c1C2=O)C[C@@](O)(C(=O)CO)C[C@@H]3O[C@H]1C[C@H](N)[C@@H](O)[C@H](C)O1` [EPIRUBICIN], the IC50 with PC-3 stood at 0.46 µM; in the assay with HepG2 it was 1.65 µM; in assay [1], 1.65 µM; with HCT-116 it was 0.82 µM; in assay [2], 0.96 µM.
As to `COc1cc(O)c2c(c1)[C@H](O)[C@H]1C[C@](C)(O)[C@@H](O)C[C@@H]1C2=O` (relative stereo) [TETRAHYDROALTERSOLANOL E], the IC50 (in the assay on PC-3; with HepG2; in assay [1]; in the assay with HCT-116; in [2]) was greater than 100 µM in each case.
Consider `COc1cc(O)c2c(c1)[C@H](O)[C@H]1C[C@](C)(O)[C@H](O)C[C@@H]1C2=O` [TETRAHYDROALTERSOLANOL B], for which the half-maximal inhibitory concentration (IC50) (in the assay with PC-3; in the assay with HepG2; in assay [1]; with HCT-116; in assay [2]) was greater than 100 µM in each case.
For `COc1cc(O)c2c(c1)C(=O)c1cc(C)c(O)c(-c3c(OC)cc4c(c3O)C(=O)C3=C(C4=O)[C@@H](O)[C@](C)(O)[C@H](O)[C@H]3O)c1C2=O` [ALTERPORRIOL C], the concentration for half-maximal inhibition (IC50) in the assay with PC-3 was 27 µM; in assay [3], 39 µM; in the assay with HepG2, 53 µM; in assay [1] it was 98 µM; in the assay on HCT-116 it was 24 µM; in assay [2], 51 µM. The figures for the minimal inhibitory concentration (MIC) against Escherichia coli, in the assay with Staphylococcus and against Vibrio parahaemolyticus were 2.5 µM (≈ 1.55 µg/mL), greater than 20 µM and 2.5 µM (≈ 1.55 µg/mL), respectively.
Turning to `COc1cc(O)c2c(c1)[C@H](O)[C@@H]1[C@@H](C2=O)[C@H](O)[C@@H](O)[C@@](C)(O)[C@@H]1O` [AMPELANOL], the concentration for half-maximal inhibition (IC50) (in the assay on PC-3; with HepG2; in [1]; in the assay with HCT-116; in [2]) was greater than 100 µM each time.
Consider `COc1cc(O)c2c(c1)C(=O)c1cc(C)c(O)c(-c3c(OC)cc4c(c3O)C(=O)C3=C(C4=O)[C@@H](O)[C@](C)(O)[C@H](O)C3)c1C2=O` [ALTERPORRIOL P], for which the IC50 in the assay on PC-3 is 6.4 µM; in the assay with HepG2 it was 20 µM; in [1], 23 µM; in the assay on HCT-116, 8.6 µM; in assay [2], 21 µM.
As for `COc1cc(O)c2c(c1)[C@H](O)[C@@H]1C(=C[C@@H](O)[C@@](C)(O)[C@@H]1O)C2=O` (relative stereo), the IC50 (with PC-3; with HepG2; in assay [1]; in the assay with HCT-116; in assay [2]) was greater than 100 µM throughout.
Regarding `COc1cc(O)c2c(c1)[C@H](O)[C@H]1C[C@](C)(O)[C@H](OC(C)=O)C[C@@H]1C2=O`, the IC50 (in the assay on PC-3; with HepG2; in [1]; with HCT-116; in assay [2]) was greater than 100 µM throughout.
On to `COc1cc(O)c2c(c1)[C@H](O)[C@@H]1[C@H](C[C@@H](O)[C@@](C)(O)[C@@H]1O)C2=O` [ALTERSOLANOL L], for which the IC50 (in the assay on PC-3; in the assay with HepG2; in [1]; with HCT-116; in [2]) was greater than 100 µM in each case.
